Source: PubChem BioAssay AID624012 (Broad Institute, 2012)
Several values for one entry are separate records, joined by “and”; a condition that tells them apart may be missing. Equal values may be shown once.

Test system: S. cerevisiae growth in glycerol medium, OD600, 48 h
Assay: S. cerevisiae growth inhibition on glycerol, dose response, glycerol medium, plate reader, dry powder, set 4 (AID 624012)
In short: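 Test system: Saccharomyces cerevisiae yeast whole cells, growth on glycerol; Buffer or medium: CSM medium with glycerol as carbon source; Dosing: test compounds delivered into wells by pin transfer; Timing: 48 h exposure, 30 °C; Signal: optical density at 600 nm (absorbance); Benchmarks: positive control Amphotericin B at 10 µM.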

Row | Compound | AC50
1 | CCOC(=O)N1C(=O)C2(CCCCC2)N(c2ccc(F)cc2)C1=S | 3.97 nM
2 | CCOC(=O)N1C(=O)C2(CCCCC2)N(c2ccccc2)C1=S | 14.6 nM
3 | CCOC(=O)N1C(=O)C2(CCCCC2)N(c2ccc(Cl)cc2)C1=S | 5.77 nM
4 | CCOC(=O)N1C(=O)C2(CCCCC2)N(c2cccc(C)c2)C1=S | 18.1 nM
5 | C/C=C/[C@@H]1[C@H]2C[C@@H](C)CC[C@@H]2C(C)=C[C@H]1C(=O)c1c(O)c(-c2ccc(O)cc2)c[nH]c1=O | 27.5 nM
6 | CCOC(=O)N1C(=O)C2(CCCCC2)N(c2ccc(C)cc2)C1=S | 10.8 nM and 6.97 nM
7 | CCOC(=O)N1C(=O)C2(CCCCC2)N(c2ccc(C#N)cc2)C1=S | 3.65 nM
8 | CC1/C=C/C=C\C=C\C=C\C=C\C=C\C=C\C(O[C@H]2OC(C)C(O)C(N)C2O)CC2OC(O)(CC(O)CC(O)C(O)CCC(O)CC(O)CC(=O)OC(C)C(C)C1O)CC(O)C2C(=O)O (stereo partly drawn) | 274 nM
